SMILES strings stand for the structures. Calls of active or inactive are those of the source. The rule behind the calls is not given here.

The subject of data set [1] is Leishmania tropica. In words: Antileishmanial activity against Leishmania tropica MHOM/MA/1988/LEM1314 promastigotes infected in Syrian hamster assessed as reduction in lesion thickness at 2.5 % administered once daily tropically on footpad for 3 weeks starting at week 7 post infection measured 1 week post last dose relative to control. The class given is functional. Set-up: scale not given: the % may be the effect or the level left. The gist of the method:
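L. tropica stationary-phase promastigotes (3 × 10^7 in 50 μL PBS) injected into the left hind footpad. Treatment began at week 7 (+75% footpad thickness) and ran daily for 21 days, n = 10/group. Routes were 50 mg ointment on the lesion (cetyl alcohol/lanolin/petrolatum base), gavage in olive oil, or intralesional meglumine antimoniate 2 mg SbV/kg. Lesion thickness was measured weekly against base-only ointment; sacrifice was 1 week after the last dose.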

Data set [2] deals with Leishmania tropica. The experiment in a line: Antileishmanial activity against Leishmania tropica MHOM/MA/1988/LEM1314 promastigotes infected in Syrian hamster assessed as reduction in parasite load in foodpad skin at 1 % administered once daily tropically on footpad for 3 weeks starting at week 7 post infection measured 1 week post last dose by qPCR analysis relative to control. The class given is functional. Set-up: scale not given: the % may be the effect or the level left. In short, it runs like this:
(§1)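 Hamsters were infected in the footpad and treated daily for 21 days from week 7 post-infection, n = 10/group, and sacrificed 1 week after the last dose. Footpad skin, liver and spleen DNA was assayed by L. tropica-specific TaqMan qPCR (chromosome 29 target), in triplicate with 50 ng DNA per 25 μL reaction. Load was interpolated from Ct on a calibration curve of promastigote DNA, relative to base-ointment controls.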

The test system of data set [3] is Leishmania tropica. In words: Antileishmanial activity against Leishmania tropica MHOM/MA/1988/LEM1314 promastigotes infected in Syrian hamster assessed as reduction in parasite load in foodpad skin at 2.5 % administered once daily tropically on footpad for 3 weeks starting at week 7 post infection measured 1 week post last dose by qPCR analysis relative to control. Set-up: scale not given: the % may be the effect or the level left. The data set is classed as functional. In short, it runs like this: as §1

Data set [4] concerns Leishmania tropica. The experiment in a line: Antileishmanial activity against Leishmania tropica MHOM/MA/1988/LEM1314 promastigotes infected in Syrian hamster assessed as reduction in parasite load in foodpad skin at 5 % administered once daily tropically on footpad for 3 weeks starting at week 7 post infection measured 1 week post last dose by qPCR analysis relative to control. The data set is classed as functional. The arrangement: scale not given: the % may be the effect or the level left. In short, it runs like this:
as §1

Data set [5] has as its system Syrian golden hamster. The experiment in a line: Toxicity in Syrian hamster assessed as pain at 500 mg/kg, po or 5 % administered tropically on footpad for 28 days. The data set is classed as organism-based, Mesocricetus auratus. The following applies: in vivo, 672 h.
In data set [6] the test system is Syrian golden hamster. In words: Toxicity in Syrian hamster assessed as mean serum AST levels at 5 % administered tropically on footpad for 28 days (reference value: 83.4 +/- 4.2 U/L). The data set is classed as organism-based, Mesocricetus auratus. The following applies: in vivo, topical_or_ocular, 672 h.
Data set [7] relates to Syrian golden hamster. The experiment in a line: Toxicity in Syrian hamster assessed as mean serum AST levels at 500 mg/kg administered through oral gavage for 28 days (reference value: 83.4 +/- 4.2 U/L). The data set is classed as organism-based, Mesocricetus auratus. The note with it: in vivo, 672 h.
For data set [8], the system named is Syrian golden hamster. In words: Toxicity in Syrian hamster assessed as mean serum ALT levels at 5 % administered tropically on footpad for 28 days (reference value: 82.2 +/- 4.8 U/L). The data set is classed as organism-based, Mesocricetus auratus. The note with it: in vivo, topical_or_ocular, 672 h.
Data set [9] concerns Syrian golden hamster. In words: Toxicity in Syrian hamster assessed as mean serum ALT levels at 500 mg/kg administered through oral gavage for 28 days (reference value: 82.2 +/- 4.8 U/L). The class given is organism-based, Mesocricetus auratus. The note with it: in vivo, 672 h.
The test system of data set [10] is Syrian golden hamster. The experiment in a line: Toxicity in Syrian hamster infected with Leishmania tropica MHOM/MA/1988/LEM1314 promastigotes assessed as mean serum ALT levels at 200 mg/kg administered through oral gavage for 3 weeks starting at week 7 post infection measured 1 week post last dose (reference value: 81.6 +/- 4.9 U/L). The following applies: in vivo, 168 h. The data set is classed as organism-based, Mesocricetus auratus.

The subject of data set [11] is Syrian golden hamster. In words: Toxicity in Syrian hamster infected with Leishmania tropica MHOM/MA/1988/LEM1314 promastigotes assessed as mean serum ALT levels at 2.5 % administered tropically on footpad for 3 weeks starting at week 7 post infection measured 1 week post last dose (reference value: 81.6 +/- 4.9 U/L). The data set is classed as organism-based, Mesocricetus auratus. The note with it: in vivo, topical_or_ocular, 168 h.

In data set [12] the test system is Syrian golden hamster. In words: Toxicity in Syrian hamster infected with Leishmania tropica MHOM/MA/1988/LEM1314 promastigotes assessed as mean serum creatinine levels at 1 % administered tropically on footpad for 3 weeks starting at week 7 post infection measured 1 week post last dose (reference value: 0.19 mg/dl). The class given is organism-based, Mesocricetus auratus. The note with it: in vivo, topical_or_ocular, 168 h.

Data set [13] has as its system Syrian golden hamster. In words: Toxicity in Syrian hamster assessed as mean serum ALP levels at 500 mg/kg administered through oral gavage for 28 days (reference value: 14.4 +/- 2 U/L). The class given is organism-based, Mesocricetus auratus. The following applies: in vivo, 672 h.
Data set [14] concerns Syrian golden hamster. The experiment in a line: Toxicity in Syrian hamster infected with Leishmania tropica MHOM/MA/1988/LEM1314 promastigotes assessed as mean serum ALP levels at 1 % administered tropically on footpad for 3 weeks starting at week 7 post infection measured 1 week post last dose (reference value: 14.4 +/- 0.9 U/L). The data set is classed as organism-based, Mesocricetus auratus. The note with it: in vivo, topical_or_ocular, 168 h. In short, it runs like this: (§2)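 Infected hamsters were treated daily for 21 days from week 7 post-infection (ointment 1–5%, 200 mg/kg gavage, or intralesional meglumine antimoniate 2 mg SbV/kg). Clinical signs and body weight were monitored during treatment and a 7-day follow-up. After sacrifice, liver and spleen were weighed and serum ALP, ALT, creatinine, urea and AST were measured with kits, compared with untreated infected animals.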

Data set [15] relates to Syrian golden hamster. The experiment in a line: Toxicity in Syrian hamster assessed as urea levels at 500 mg/kg administered through oral gavage for 28 days (reference value: 33.2 +/- 2.8 mg/dl). The note with it: in vivo, 672 h. The class given is organism-based, Mesocricetus auratus.
The subject of data set [16] is Syrian golden hamster. The experiment in a line: Toxicity in Syrian hamster infected with Leishmania tropica MHOM/MA/1988/LEM1314 promastigotes assessed as urea levels at 200 mg/kg administered through oral gavage for 3 weeks starting at week 7 post infection measured 1 week post last dose (reference value: 32.5 +/- 0.8 mg/dl). The data set is classed as organism-based, Mesocricetus auratus. The following applies: in vivo, 168 h.

Data set [17] deals with Syrian golden hamster. In words: Toxicity in Syrian hamster infected with Leishmania tropica MHOM/MA/1988/LEM1314 promastigotes assessed as urea levels at 5 % administered tropically on footpad for 3 weeks starting at week 7 post infection measured 1 week post last dose (reference value: 32.5 +/- 0.8 mg/dl). The data set is classed as organism-based, Mesocricetus auratus. The following applies: in vivo, topical_or_ocular, 168 h.

Data set [18] relates to Syrian golden hamster. The experiment in a line: Toxicity in Syrian hamster infected with Leishmania tropica MHOM/MA/1988/LEM1314 promastigotes assessed as spleen weight at 2.5 % administered tropically on footpad for 3 weeks starting at week 7 post infection measured 1 week post last dose (reference value: 178.8 +/- 1.2 mg). The class given is organism-based, Mesocricetus auratus. The following applies: in vivo, topical_or_ocular, 168 h.

Data set [19] deals with Syrian golden hamster. In words: Toxicity in Syrian hamster infected with Leishmania tropica MHOM/MA/1988/LEM1314 promastigotes assessed as spleen weight at 5 % administered tropically on footpad for 3 weeks starting at week 7 post infection measured 1 week post last dose (reference value: 178.8 +/- 1.2 mg). The class given is organism-based, Mesocricetus auratus. The note with it: in vivo, topical_or_ocular, 168 h.

Data set [20] has as its system Syrian golden hamster. The experiment in a line: Toxicity in Syrian hamster infected with Leishmania tropica MHOM/MA/1988/LEM1314 promastigotes assessed as liver weight at 2.5 % administered tropically on footpad for 3 weeks starting at week 7 post infection measured 1 week post last dose (reference value: 3.3 +/- 0.2 g). The data set is classed as organism-based, Mesocricetus auratus. The note with it: in vivo, topical_or_ocular, 168 h. The gist of the method: as §2

In data set [21] the test system is Syrian golden hamster. The experiment in a line: Toxicity in Syrian hamster assessed as change in body weight at 500 mg/kg, po or 5 % administered tropically on footpad for 28 days. The following applies: in vivo, 672 h. The data set is classed as organism-based, Mesocricetus auratus.
A short description of data set [22]: Toxicity in po dosed dog. The following applies: in vivo. The data set is classed as organism-based, Canis lupus familiaris.
The subject of data set [23] is Leishmania tropica. The experiment in a line: Antileishmanial activity against Leishmania tropica MHOM/MA/1988/LEM1314 promastigotes infected in Syrian hamster assessed as reduction in parasite load in spleen at 2.5 % administered once daily tropically on footpad for 3 weeks starting at week 7 post infection measured 1 week post last dose by qPCR analysis relative to control. The data set is classed as functional. In short, it runs like this:
as §1

Regarding `CC(C)=CCC[C@](C)(O)[C@@H]1CC=C(C)CC1` [LEVOMENOL], the Activity in the data set on Leishmania tropica [1] is reported as 56.4%; in the data set with Leishmania tropica [2] it was 56%; in the data set on Leishmania tropica [3], 83%; in the data set on Leishmania tropica [4], 82%; in the data set with Syrian golden hamster [5], “Non-Toxic”; in the data set with Syrian golden hamster [6] it was 83.4 U/L. Besides, the Activity with Syrian golden hamster [7] was found to be 82.2 U/L; in the data set on Syrian golden hamster [8], 82.5 U/L; with Syrian golden hamster [9] it was 82.6 U/L; in the data set on Syrian golden hamster [10], 81.6 U/L; with Syrian golden hamster [11] it was 81.3 U/L; with Syrian golden hamster [12] it was 0.22 mg/dL. Also, the Activity in the data set with Syrian golden hamster [13] is 14.7 U/L; in the data set with Syrian golden hamster [14], 13 U/L; in the data set with Syrian golden hamster [15], 33.7 mg/dL; in the data set on Syrian golden hamster [16], 34.4 mg/dL; with Syrian golden hamster [17], 34.2 mg/dL; in the data set on Syrian golden hamster [18], 178.4 mg. Also, the figures for the Activity with Syrian golden hamster [19], in the data set with Syrian golden hamster [20] and with Syrian golden hamster [21] were 193.1 mg, 3.3 g and “Non-Toxic”, respectively. The same molecule yielded an LOAEL in data set [22] of 2 mL/kg. Moreover, the result with Leishmania tropica [23] was Active.

The values are drawn from ChEMBL document CHEMBL3872233, “Topical Treatment of Leishmania tropica Infection Using (-)-α-Bisabolol Ointment in a Hamster Model: Effectiveness and Safety Assessment” (J Nat Prod, 2016).
